Results taken from ChEMBL document CHEMBL3585281, “Antibacterial Labdane Diterpenoids from Vitex vestita” (2015).

Legend:
Format in all cases: functional
Bacillus cereus [1] = assay: Antibacterial activity against Bacillus cereus CIP 6624 after 18 hrs by agar dilution method; conditions: CIP 6624, 18 h
Procedure, shortened: (§1)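 Agar-dilution MIC against Gram-positive strains. Compounds in DMSO, geometric dilutions giving final 100−0.75 mg/L in Mueller Hinton agar. Strains grown 18 h at 37 °C in trypticase soy broth, diluted in sterile water, spotted by Steers inoculator (about 1000 UFC/spot). Plates incubated 18 h at 37 °C; DMSO blank; ofloxacin positive control. MIC = lowest concentration with no visible growth.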

Bacillus cereus [2] = assay: Antibacterial activity against Bacillus cereus N190 after 18 hrs by agar dilution method; conditions: N190, 18 h; procedure, shortened: as §1
Bacillus cereus [3] = assay: Antibacterial activity against Bacillus cereus N258 after 18 hrs by agar dilution method; conditions: N258, 18 h; procedure, shortened: as §1
Bacillus cereus [4] = assay: Antibacterial activity against Bacillus cereus N349 after 18 hrs by agar dilution method; conditions: N349, 18 h; procedure, shortened: as §1
Bacillus spizizenii = assay: Antibacterial activity against Bacillus subtilis ATCC 6633 after 18 hrs by agar dilution method; conditions: ATCC 6633, 18 h; procedure, shortened: as §1
Corynebacterium striatum = assay: Antibacterial activity against Corynebacterium striatum N840 after 18 hrs by agar dilution method; conditions: N840, 18 h; procedure, shortened: as §1
Enterococcus avium = assay: Antibacterial activity against Enterococcus avium CIP 104053 after 18 hrs by agar dilution method; conditions: CIP 104053, 18 h; procedure, shortened: as §1
[5] = tested on: Enterococcus casseliflavus; assay: Antibacterial activity against Enterococcus casseliflavus N487 after 18 hrs by agar dilution method; conditions: N487, 18 h; procedure, shortened: as §1
[6] = tested on: Enterococcus casseliflavus; assay: Antibacterial activity against Enterococcus casseliflavus CIP 103018 after 18 hrs by agar dilution method; conditions: CIP 103018, 18 h; procedure, shortened: as §1
Enterococcus durans = assay: Antibacterial activity against Enterococcus durans CIP 104999 after 18 hrs by agar dilution method; conditions: CIP 104999, 18 h; procedure, shortened: as §1
Enterococcus faecalis [7] = assay: Antibacterial activity against Enterococcus faecalis CIP 103214 after 18 hrs by agar dilution method; conditions: CIP 103214, 18 h; procedure, shortened: as §1
Enterococcus faecalis [8] = assay: Antibacterial activity against Enterococcus faecalis CIP 104676 after 18 hrs by agar dilution method; conditions: CIP 104676, 18 h; procedure, shortened: as §1
Enterococcus faecalis [9] = assay: Antibacterial activity against Enterococcus faecalis N491 after 18 hrs by agar dilution method; conditions: N491, 18 h; procedure, shortened: as §1
Enterococcus faecalis [10] = assay: Antibacterial activity against Enterococcus faecalis N518 after 18 hrs by agar dilution method; conditions: N518, 18 h; procedure, shortened: as §1
Enterococcus faecalis [11] = assay: Antibacterial activity against Enterococcus faecalis N520 after 18 hrs by agar dilution method; conditions: N520, 18 h; procedure, shortened: as §1
Enterococcus faecium [12] = assay: Antibacterial activity against Enterococcus faecium CIP 103014 after 18 hrs by agar dilution method; conditions: CIP 103014, 18 h; procedure, shortened: as §1
Enterococcus faecium [13] = assay: Antibacterial activity against Enterococcus faecium CIP 107387 after 18 hrs by agar dilution method; conditions: CIP 107387, 18 h; procedure, shortened: as §1
Enterococcus faecium [14] = assay: Antibacterial activity against Enterococcus faecium N490 after 18 hrs by agar dilution method; conditions: N490, 18 h; procedure, shortened: as §1
Enterococcus faecium [15] = assay: Antibacterial activity against Enterococcus faecium N507 after 18 hrs by agar dilution method; conditions: N507, 18 h; procedure, shortened: as §1
Enterococcus faecium [16] = assay: Antibacterial activity against Enterococcus faecium N733 after 18 hrs by agar dilution method; conditions: N733, 18 h; procedure, shortened: as §1
Enterococcus faecium [17] = assay: Antibacterial activity against Enterococcus faecium N823 after 18 hrs by agar dilution method; conditions: N823, 18 h; procedure, shortened: as §1
Enterococcus gallinarum [18] = assay: Antibacterial activity against Enterococcus gallinarum CIP 105985 after 18 hrs by agar dilution method; conditions: CIP 105985, 18 h; procedure, shortened: as §1
Enterococcus gallinarum [19] = assay: Antibacterial activity against Enterococcus gallinarum N489 after 18 hrs by agar dilution method; conditions: N489, 18 h; procedure, shortened: as §1
Enterococcus gallinarum [20] = assay: Antibacterial activity against Enterococcus gallinarum N492 after 18 hrs by agar dilution method; conditions: N492, 18 h; procedure, shortened: as §1
Enterococcus hirae = assay: Antibacterial activity against Enterococcus hirae CIP 5855 after 18 hrs by agar dilution method; conditions: CIP 5855, 18 h; procedure, shortened: as §1
Listeria innocua = assay: Antibacterial activity against Listeria innocua E044 after 18 hrs by agar dilution method; conditions: E044, 18 h; procedure, shortened: as §1
Listeria monocytogenes [21] = assay: Antibacterial activity against Listeria monocytogenes CIP 103575 after 18 hrs by agar dilution method; conditions: CIP 103575, 18 h; procedure, shortened: as §1
Listeria monocytogenes [22] = assay: Antibacterial activity against Listeria monocytogenes N783 after 18 hrs by agar dilution method; conditions: N783, 18 h; procedure, shortened: as §1
Listeria monocytogenes [23] = assay: Antibacterial activity against Listeria monocytogenes N836 after 18 hrs by agar dilution method; conditions: N836, 18 h; procedure, shortened: as §1
Listeria monocytogenes [24] = assay: Antibacterial activity against Listeria monocytogenes N851 after 18 hrs by agar dilution method; conditions: N851, 18 h; procedure, shortened: as §1
Staphylococcus aureus [25] = assay: Antibacterial activity against Staphylococcus aureus ATCC 25923 after 18 hrs by agar dilution method; conditions: ATCC 25923, 18 h; procedure, shortened: as §1
Staphylococcus aureus [26] = assay: Antibacterial activity against Staphylococcus aureus ATCC 9144 oxford after 18 hrs by agar dilution method; procedure, shortened: as §1
Staphylococcus aureus [27] = assay: Antibacterial activity against Staphylococcus aureus CIP 483 after 18 hrs by agar dilution method; conditions: CIP 483, 18 h; procedure, shortened: as §1
Staphylococcus aureus [28] = assay: Antibacterial activity against Staphylococcus aureus CIP 53154 after 18 hrs by agar dilution method; conditions: CIP 53154, 18 h; procedure, shortened: as §1
Staphylococcus aureus [29] = assay: Antibacterial activity against Staphylococcus aureus CIP 53156 after 18 hrs by agar dilution method; conditions: CIP 53156, 18 h; procedure, shortened: as §1
Staphylococcus aureus [30] = assay: Antibacterial activity against Staphylococcus aureus CIP 5710 after 18 hrs by agar dilution method; conditions: CIP 5710, 18 h; procedure, shortened: as §1
Staphylococcus aureus [31] = assay: Antibacterial activity against Staphylococcus aureus CIP 7625 after 18 hrs by agar dilution method; conditions: CIP 7625, 18 h; procedure, shortened: as §1
Staphylococcus aureus [32] = assay: Antibacterial activity against Staphylococcus aureus CRBIP 2121 after 18 hrs by agar dilution method; conditions: CRBIP 2121, 18 h; procedure, shortened: as §1
[33] = tested on: Staphylococcus epidermidis; assay: Antibacterial activity against Staphylococcus epidermidis CIP 53124 after 18 hrs by agar dilution method; conditions: CIP 53124, 18 h; procedure, shortened: as §1
[34] = tested on: Staphylococcus haemolyticus; assay: Antibacterial activity against Staphylococcus haemolyticus CIP 8156 after 18 hrs by agar dilution method; conditions: CIP 8156, 18 h; procedure, shortened: as §1
[35] = tested on: Staphylococcus intermedius; assay: Antibacterial activity against Staphylococcus intermedius N987 after 18 hrs by agar dilution method; conditions: N987, 18 h; procedure, shortened: as §1
[36] = tested on: Staphylococcus lugdunensis; assay: Antibacterial activity against Staphylococcus lugdunensis ATCC 43809 after 18 hrs by agar dilution method; conditions: ATCC 43809, 18 h; procedure, shortened: as §1
[37] = tested on: Staphylococcus saprophyticus; assay: Antibacterial activity against Staphylococcus saprophyticus CIP 76125 after 18 hrs by agar dilution method; conditions: CIP 76125, 18 h; procedure, shortened: as §1
[38] = tested on: Staphylococcus saprophyticus; assay: Antibacterial activity against Staphylococcus saprophyticus E260 after 18 hrs by agar dilution method; conditions: E260, 18 h; procedure, shortened: as §1
Mammaliicoccus sciuri = assay: Antibacterial activity against Staphylococcus sciuri N993 after 18 hrs by agar dilution method; conditions: N993, 18 h; procedure, shortened: as §1
Streptococcus agalactiae = assay: Antibacterial activity against Streptococcus agalactiae CIP 103227 after 18 hrs by agar dilution method; conditions: ATCC 13813, 18 h; procedure, shortened: as §1
MRC5 [39] = assay: Cytotoxicity against human MRC5 cells assessed as growth inhibition at 10^-5 M after 72 hrs by MTS assay relative to control; conditions: MRC5, 72 h, read-out: GI
Procedure, shortened: (§2)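 Cells from ATCC; HCT-116 grown in RPMI 1640 and MRC5 in DMEM, each with 10% FCS and 1% glutamine, 37 °C, 5% CO2. Seeded at 2.5 × 10^3 cells/well, cultured 24 h, then exposed to compounds at 1 and 10 μM final for 72 h. MTS read-out, absorbance 490 nm; percent index from treated/control OD490 × 100, three experiments.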

MRC5 [40] = assay: Cytotoxicity against human MRC5 cells assessed as growth inhibition at 10^-6 M after 72 hrs by MTS assay relative to control; conditions: MRC5, 72 h, read-out: GI; procedure, shortened: as §2
HCT-116 [41] = assay: Cytotoxicity against human HCT116 cells assessed as growth inhibition at 10^-5 M after 72 hrs by MTS assay relative to control; conditions: HCT-116, 72 h, read-out: GI; procedure, shortened: as §2
HCT-116 [42] = assay: Cytotoxicity against human HCT116 cells assessed as growth inhibition at 10^-6 M after 72 hrs by MTS assay relative to control; conditions: HCT-116, 72 h, read-out: GI; procedure, shortened: as §2

C=C1CC[C@H]2C(C)(C)CCC[C@]2(C)[C@H]1C[C@H](O)C1=CCOC1=O
71%: inhibition of growth at 10 µM (MRC5 [39])
0%: inhibition of growth at 1 µM (MRC5 [40]) | inhibition of growth at 1 µM (HCT-116 [42])
25 µM: MIC (Bacillus cereus [2]) | MIC (Bacillus cereus [3]) | MIC (Bacillus cereus [4]) | MIC (Bacillus spizizenii)
69%: inhibition of growth at 10 µM (HCT-116 [41])
> 79 µM: MIC (Enterococcus avium) | MIC [5] | MIC [6] | MIC (Enterococcus faecalis [7]) | MIC (Enterococcus faecalis [8]) | MIC (Enterococcus faecalis [9]) | MIC (Enterococcus faecalis [10]) | MIC (Enterococcus faecalis [11]) | MIC (Enterococcus faecium [12]) | MIC (Enterococcus faecium [13]) | MIC (Enterococcus faecium [15]) | MIC (Enterococcus faecium [16]) | MIC (Enterococcus faecium [17]) | MIC (Enterococcus gallinarum [18]) | MIC (Enterococcus gallinarum [20]) | MIC (Enterococcus hirae) | MIC (Listeria monocytogenes [21]) | MIC (Staphylococcus aureus [25]) | MIC (Staphylococcus aureus [27]) | MIC (Staphylococcus aureus [30]) | MIC (Staphylococcus aureus [31]) | MIC [34] | MIC [37] | MIC [38] | MIC (Mammaliicoccus sciuri)
79 µM: MIC [36]
50 µM: MIC (Bacillus cereus [1]) | MIC (Corynebacterium striatum) | MIC (Enterococcus durans) | MIC (Enterococcus faecium [14]) | MIC (Enterococcus gallinarum [19]) | MIC (Listeria innocua) | MIC (Listeria monocytogenes [22]) | MIC (Listeria monocytogenes [23]) | MIC (Listeria monocytogenes [24]) | MIC (Staphylococcus aureus [26]) | MIC (Staphylococcus aureus [28]) | MIC (Staphylococcus aureus [29]) | MIC (Staphylococcus aureus [32]) | MIC [33] | MIC [35] | MIC (Streptococcus agalactiae)
